ChEMBL document CHEMBL1134834, “Quinoxalinylethylpyridylthioureas (QXPTs) as potent non-nucleoside HIV-1 reverse transcriptase (RT) inhibitors. Further SAR studies and identification of a novel orally bioavailable hydrazine-based antiviral agent” (J Med Chem, 2001)
Blank lines part the entries; values can stand above or below the compound they belong to.

Assays:
NIH3T3 [1] = assay: Cytotoxicity against 3T3 fibroblasts (3T3F) murine cell line (O.D.=0.131+/-0.014); type: functional; settings: Mus musculus, read-out: TC50 (the source's name)
[2] = tested on: Human immunodeficiency virus 1; assay: Concentration which produces a 50% survival of HIV-1 infected cells relative to uninfected control C8166 cells; type: functional, organism-based; settings: Human immunodeficiency virus 1, C8166
Daudi [3] = assay: Cytotoxicity against Daudi Human(DH) cell line (O.D.=0.129+/-0.018); type: functional; settings: read-out: TC50 (the source's name)
Mus musculus [4] = organism: Mus musculus; assay: (§1) Cytotoxicity against NSO murine cell line (O.D.=0.125+/-0.015); type: functional; settings: read-out: TC50 (the source's name)
[5] = biological target: T1, Human immunodeficiency virus type 1 reverse transcriptase (Human immunodeficiency virus 1, UniProt Q72547); assay: Inhibition of HIV-1 Mutant HIV-1 RT enzymes containing the single amino acid substitution […]
[6] = biological target: Human immunodeficiency virus type 1 reverse transcriptase (Human immunodeficiency virus 1, UniProt Q72547, V106A); assay: Inhibition of HIV-1 Mutant HIV-1 RT enzymes containing the single amino acid substitution V106A
[7] = biological target: Human immunodeficiency virus type 1 reverse transcriptase (Human immunodeficiency virus 1, UniProt Q72547, Y181I); assay: Inhibition of HIV-1 Mutant HIV-1 RT enzymes containing the single amino acid substitution Y181I
[8] = biological target: Human immunodeficiency virus type 1 reverse transcriptase (Human immunodeficiency virus 1, UniProt Q72547, Y188L); assay: Inhibition of HIV-1 Mutant HIV-1 RT enzymes containing the single amino acid substitution Y188L
[9] = biological target: T1, Human immunodeficiency virus type 1 reverse transcriptase; assay: Inhibition of HIV-1 wild-type RT
[10] = (§2) Cytotoxicity against normal human lymphocytes(HL) (O.D.=0.114+/-0.01); settings: read-out: TC50 (the source's name)
C8166 [11] = assay: (§3) Concentration which results in 50% survival of uninfected untreated control C8166 cells (cytotoxicity of the compound); type: cell-based; settings: Homo sapiens
Outline: (§4)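 Toxicity in uninfected C8166 cells by MTT reduction to formazan, read spectrophotometrically.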

[12] = biological target: Human immunodeficiency virus type 1 reverse transcriptase (Human immunodeficiency virus 1, UniProt Q72547, K103N); assay: Inhibition of HIV-1 Mutant HIV-1 RT enzymes containing the single amino acid substitution K103N
Murine cell line = assay: cytotoxicity on 3T3 fibroblasts (3T3F) murine cell line (O.D.=0.131+/-0.014); type: functional; settings: Mus musculus, read-out: TC50 (the source's name)
CEM-SS [13] = assay: Concentration which produces a 50% survival of HIV-1 infected cells relative to uninfected control CEM-SS cells (in vitro anti-HIV activity); type: functional, cell-based; settings: Homo sapiens
Outline: (§5)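 CEM-SS T4 lymphocytes infected with wild-type HIV-1. Protection from virus-induced cell death is scored against an AZT-treated positive control run under identical conditions. […] SI = IC50/EC50.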

CEM-SS [14] = assay: (§6) Concentration which results in 50% survival of uninfected untreated control CEM-SS cells (cytotoxicity of the compound); type: functional, cell-based; settings: Homo sapiens, read-out: IC50 (the source's name)
C8166 [15] = assay: as §3; type: functional, cell-based; settings: Homo sapiens; outline: as §4
Daudi [16] = assay: cytotoxicity on Daudi Human(DH) cell line (O.D.=0.129+/-0.018); type: functional; settings: read-out: TC50 (the source's name)
Mus musculus [17] = organism: Mus musculus; assay: cytotoxicity on NSO murine cell line (O.D.=0.125+/-0.015); type: functional; settings: read-out: TC50 (the source's name)
[18] = cytotoxicity on normal human lymphocytes(HL) (O.D.=0.114+/-0.01); type: functional; settings: read-out: TC50 (the source's name)
[19] = Selectivity index (IC50/EC50) was determined in C8166 cells; type: functional
[20] = Selectivity index (IC50/EC50) was determined in CEM-SS cells; type: functional
Outline: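 CEM-SS (T4 lymphocyte) cells infected with wild-type HIV-1 were scored for protection from virus-induced cell death. […] SI = IC50/EC50. An AZT-treated positive control was run in parallel under identical conditions.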

CEM-SS [21] = assay: as §6; type: cell-based; settings: Homo sapiens
[22] = Selectivity index was determined in C8166 cells; type: functional
Outline: (§7)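 C8166 CD4+ T-cell line (HTLV-I genome, only tat expressed) acutely infected with lymphocytotropic HIV-1 IIIB. […] Read-out is HIV-p24 antigen in supernatants. AZT positive control was run at the same time. SI = IC50/EC50.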

[23] = Selectivity index was determined in CEM-SS cells; type: functional; outline: as §5
NIH3T3 [24] = assay: Cytotoxicity on 3T3 fibroblasts (3T3F) murine cell line (O.D.=0.131+/-0.014); type: functional; settings: Mus musculus, read-out: TC50 (the source's name)
C8166 [25] = assay: Synergistic antiviral activity with AZT (DDI), against HIV-IIIB in C8166 cells; type: functional, cell-based; settings: Homo sapiens
Outline: (§8)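 C8166 cells infected with HIV-IIIB and treated with compound combined with AZT (or DDI). Combination index calculated by the Chou-Talalay multiple drug effect analysis under both mutually exclusive and mutually nonexclusive assumptions.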

C8166 [26] = assay: Antiviral activity alone against HIV-IIIB in C8166 cells; type: functional, cell-based; settings: Homo sapiens; outline: as §7
C8166 [27] = assay: Synergistic antiviral activity of AZT (DDI) with the compound, against HIV-IIIB in C8166 cells; type: functional, cell-based; settings: Homo sapiens; outline: as §8
Daudi [28] = assay: Cytotoxicity on Daudi Human(DH) cell line (O.D.=0.129+/-0.018); type: functional; settings: read-out: TC50 (the source's name)
Mus musculus [29] = organism: Mus musculus; assay: Cytotoxicity on NSO murine cell line (O.D.=0.125+/-0.015); type: functional; settings: read-out: TC50 (the source's name)
Homo sapiens = organism: Homo sapiens; assay: Cytotoxicity on normal human lymphocytes(HL) (O.D.=0.114+/-0.01); type: functional; settings: read-out: TC50 (the source's name)
Mus musculus [30] = assay: Area under curve was determined after oral administration in mice; type: ADME, organism-based; settings: in vivo
Outline: (§9)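 Mice dosed at 20 mg/kg, either subcutaneously or orally; plasma drug level measured by HPLC with an internal standard; n = 3 per point. Cmax and tmax read from the concentration-time curves. Clearance assumes complete subcutaneous absorption. Elimination t1/2, Vd and AUC derived from plasma curves. Relative oral bioavailability computed as oral AUC over subcutaneous AUC.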

Mus musculus [31] = assay: Area under curve was determined after subcutaneous administration of a dose of 20 mg/kg in mice; type: ADME, organism-based; parameters: dose 20 mg/kg, route subcutaneous; settings: in vivo, sc; outline: as §9
Mus musculus [32] = assay: Volume distribution was determined after subcutaneous administration of a dose of 20 mg/kg in mice; type: ADME, organism-based; parameters: dose 20 mg/kg, route subcutaneous; settings: in vivo, sc; outline: as §9
[33] = Half life period was determined after oral administration in mice; type: ADME, organism-based; settings: mouse, in vivo; outline: as §9
[34] = Half life period was determined after subcutaneous administration of a dose of 20 mg/kg in mice; type: ADME, organism-based; parameters: dose 20 mg/kg, route subcutaneous; settings: mouse, in vivo, sc; outline: as §9
[35] = Subcutaneous absorption was determined fter subcutaneous administration of a dose of 20 mg/kg in mice; type: ADME, organism-based; parameters: dose 20 mg/kg, route subcutaneous; settings: mouse, in vivo, sc; outline: as §9
C8166 [36] = assay: Synergistic antiviral activity with AZT (DDI), against HIV-IIIB in C8166 cells (combination index in association with DDI); type: functional, cell-based; settings: Homo sapiens; outline: as §8
C8166 [37] = assay: Concentration which produces a 50% survival of HIV-1 infected cells relative to uninfected control C8166 cell (in vitro anti-HIV activity); type: functional, cell-based; settings: Homo sapiens
C8166 [38] = assay: Synergistic antiviral activity of AZT (DDI) with the compound, against HIV-IIIB in C8166 cells (combination index in association with DDI); type: functional, cell-based; settings: Homo sapiens; outline: as §8
[39] = tested on: Human immunodeficiency virus 1; assay: Inhibition of HIV-1-p24 antigen production in monocyte-macrophages (in vitro anti-HIV-1 activity); type: functional, organism-based
Outline: (§10)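 Macrophages from adherent PBMC (10^6/mL, RPMI-1640 with 20% heat-inactivated FCS), 10^5 per well, >95% pure, infected with monocytotropic HTLV-III Ba-L. Antiviral activity read 14 days after infection. […] SI = IC50/EC50. AZT control run in parallel.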

NSO = assay: as §1; type: functional; settings: Mus musculus, read-out: TC50 (the source's name)
[40] = tested on: Human immunodeficiency virus 1; assay: Inhibition of HIV-1-p24 antigen production in monocyte-macrophages (cytotoxicity of the compound); type: organism-based; outline: as §10
[41] = as §2; type: functional; settings: read-out: TC50 (the source's name)
[42] = Bioavailability was determined after subcutaneous administration of a dose of 20 mg/kg in mice; type: ADME, organism-based; settings: mouse, in vivo, po, in the assay text read “oral” for “subcutaneous”; outline: as §9

SMILES: O=c1c2cccn2c2ccccc2n1CCNC(=S)Nc1ccc(Br)cn1
CC50 (NIH3T3 [1]): 800 µM
EC50 [2]: 0.38 µM
CC50 (Daudi [3]): 800 µM
CC50 (Mus musculus [4]): 800 µM
Ki [5]: 0.105 µM
Ki [6]: 0.112 µM
Ki [7]: 4 µM
Ki [8]: 2.5 µM
Ki [9]: 0.058 µM
CC50 [10]: 800 µM
IC50 (C8166 [11]): 17 µM
Ki [12]: 0.1 µM

SMILES: O=c1c2cccn2c2c(F)cc(F)cc2n1CCNC(=S)Nc1ccc(Br)cn1
Ki [5]: 0.1 µM
Ki [6]: 0.03 µM
Ki [7]: 1.6 µM
Ki [8]: 0.45 µM
Ki [9]: 0.022 µM

SMILES: O=c1c2cccn2c2ccc(Cl)cc2n1CCNC(=S)Nc1ccc(Br)cn1
CC50 (Murine cell line): 980 µM
EC50 (CEM-SS [13]): 0.0018 µM
CC50 (CEM-SS [14]): > 2 µM
IC50 (C8166 [15]): 7 µM
EC50 [2]: 0.061 µM
CC50 (Daudi [16]): 960 µM
CC50 (Mus musculus [17]): 970 µM
Ki [5]: 0.16 µM
Ki [6]: 0.02 µM
Ki [7]: 0.24 µM
Ki [8]: 0.9 µM
Ki [9]: 0.02 µM
CC50 [18]: 970 µM
SI [19]: 123
SI [20]: >1080
Ki [12]: 0.15 µM

SMILES: Cc1cn([C@H]2C[C@H](N=[N+]=[N-])[C@@H](CO)O2)c(=O)[nH]c1=O [ZIDOVUDINE]
IC50 (CEM-SS [21]): > 1 µM
EC50 [2]: 0.4 µM
SI [22]: >250
SI [23]: 526
IC50 (C8166 [11]): > 100 µM

SMILES: O=c1c2cccn2c2ncccc2n1CCNC(=S)Nc1ccc(Br)cn1
CC50 (NIH3T3 [24]): 690 µM
EC50 (CEM-SS [13]): 0.0052 µM
CC50 (CEM-SS [14]): > 2 µM
EC50 (C8166 [25]): 0.05 µM
IC50 (C8166 [15]): 11 µM
EC50 (C8166 [26]): 0.124 µM
EC50 [2]: 0.124 µM
EC50 (C8166 [27]): 0.015 µM
CC50 (Daudi [28]): 690 µM
CC50 (Mus musculus [29]): 700 µM
Ki [5]: 0.095 µM
Ki [6]: 0.05 µM
Ki [7]: 0.4 µM
Ki [8]: 0.13 µM
Ki [9]: 0.009 µM
CC50 (Homo sapiens): 680 µM
SI [19]: 89
SI [20]: >380
Ki [12]: 0.25 µM

SMILES: O=c1n(CCNC(=S)Nc2ccc(Br)cn2)c2ccccc2c2ccnn12
Ki [5]: 0.1 µM
Ki [6]: 0.33 µM
Ki [7]: 0.52 µM
Ki [8]: 0.4 µM
Ki [9]: 0.015 µM
Ki [12]: 0.021 µM

Ki [9]: 4 µM
SMILES: O=C(NNc1nc2ccccc2n2cccc12)c1ccccn1

SMILES: O=C(NNc1nc2ccccc2n2cccc12)c1cnccn1
CC50 (NIH3T3 [1]): 880 µM
AUC (Mus musculus [30]): 21.7 nM hr-1 ml-1
AUC (Mus musculus [31]): 48.7 nM hr-1 ml-1
Vd (Mus musculus [32]): 3 L/kg
half-life [33]: 1.4 h
half-life [34]: 1.5 h
Tmax [35]: 2 h
EC50 (C8166 [36]): 0.14 µM
IC50 (C8166 [15]): 18 µM
EC50 (C8166 [26]): 0.45 µM
EC50 (C8166 [37]): 0.4 µM
EC50 (C8166 [38]): 0.098 µM
CC50 (Daudi [3]): 860 µM
EC50 [39]: 0.2 µM
CC50 (NSO): 870 µM
Ki [5]: 0.3 µM
Ki [6]: 0.8 µM
Ki [7]: 2.5 µM
Ki [8]: 1.8 µM
Ki [9]: 0.19 µM
IC50 [40]: 25 µM
CC50 [41]: 870 µM
bioavailability [42]: 45%
